Series [1] addresses T1, 5-hydroxytryptamine receptor 6 (Homo sapiens, UniProt P50406). The experiment in a line: Antagonist activity at human cloned 5HT6 receptor expressed in human HeLa cells by cyclase assay. It counts as functional, cell-based.
For series [2], the target named is T1, 5-hydroxytryptamine receptor 6. The series can be described thus: Antagonist activity at human cloned 5HT6 receptor expressed in human HeLa cells by cyclase assay relative to control. Format: functional, cell-based.
Series [3] addresses T2, 5-hydroxytryptamine receptor 1A (Homo sapiens, UniProt P08908).
T2 sequence (P08908 whole entry): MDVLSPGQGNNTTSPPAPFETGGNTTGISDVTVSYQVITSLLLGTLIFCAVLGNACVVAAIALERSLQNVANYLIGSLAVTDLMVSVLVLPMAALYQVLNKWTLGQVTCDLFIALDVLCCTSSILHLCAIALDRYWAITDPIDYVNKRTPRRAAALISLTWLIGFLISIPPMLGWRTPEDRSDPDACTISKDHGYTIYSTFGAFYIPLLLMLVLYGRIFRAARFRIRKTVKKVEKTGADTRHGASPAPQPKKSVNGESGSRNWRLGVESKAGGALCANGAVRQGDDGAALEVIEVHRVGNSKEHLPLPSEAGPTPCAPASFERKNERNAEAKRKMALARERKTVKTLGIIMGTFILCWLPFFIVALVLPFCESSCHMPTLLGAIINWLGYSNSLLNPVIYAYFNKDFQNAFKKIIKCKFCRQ
The series can be described thus: Displacement of [3H]LSD from human cloned 5HT1A receptor expressed in human HeLa cells. Format: cell-based.

For series [4], the target named is 5-hydroxytryptamine receptor 1B (Homo sapiens, UniProt P28222). The series can be described thus: Displacement of [3H]LSD from human cloned 5HT1B receptor expressed in human HeLa cells. It counts as cell-based. A general note: Loss of bound radioactivity is the signal in a displacement assay; it reports binding, not function.
The target in series [5] is 5-hydroxytryptamine receptor 1D (Homo sapiens, UniProt P28221). The series can be described thus: Displacement of [3H]LSD from human cloned 5HT1D receptor expressed in human HeLa cells. Format: cell-based.
The target in series [6] is T3, 5-hydroxytryptamine receptor 2B (Homo sapiens, UniProt P41595). The experiment in a line: Displacement of [3H]LSD from human cloned 5HT2B receptor expressed in human HeLa cells. It counts as cell-based.
The target of series [7] is T4, 5-hydroxytryptamine receptor 2C (Homo sapiens, UniProt P28335).
T4 sequence (P28335 whole entry): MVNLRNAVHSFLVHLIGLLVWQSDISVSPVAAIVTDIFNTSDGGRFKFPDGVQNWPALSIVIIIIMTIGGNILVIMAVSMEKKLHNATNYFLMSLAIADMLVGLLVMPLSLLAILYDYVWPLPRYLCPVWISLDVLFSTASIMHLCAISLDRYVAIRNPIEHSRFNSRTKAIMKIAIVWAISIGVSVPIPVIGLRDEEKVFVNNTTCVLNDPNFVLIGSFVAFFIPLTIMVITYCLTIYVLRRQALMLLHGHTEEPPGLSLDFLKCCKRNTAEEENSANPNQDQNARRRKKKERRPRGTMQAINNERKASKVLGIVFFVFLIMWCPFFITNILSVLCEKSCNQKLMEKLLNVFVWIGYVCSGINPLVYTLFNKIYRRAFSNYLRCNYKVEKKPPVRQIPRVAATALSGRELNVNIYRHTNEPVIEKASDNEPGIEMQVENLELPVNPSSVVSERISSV
The experiment in a line: Displacement of [3H]LSD from human cloned 5HT2C receptor expressed in human HeLa cells. It counts as cell-based.

For series [8], the target named is 5-hydroxytryptamine receptor 7 (Homo sapiens, UniProt P34969). The series can be described thus: Displacement of [3H]LSD from human cloned 5HT7 receptor expressed in human HeLa cells. It counts as cell-based.
Series [9] has as its target T5, Alpha-2A adrenergic receptor (Homo sapiens, UniProt P08913).
T5 sequence (P08913 whole entry): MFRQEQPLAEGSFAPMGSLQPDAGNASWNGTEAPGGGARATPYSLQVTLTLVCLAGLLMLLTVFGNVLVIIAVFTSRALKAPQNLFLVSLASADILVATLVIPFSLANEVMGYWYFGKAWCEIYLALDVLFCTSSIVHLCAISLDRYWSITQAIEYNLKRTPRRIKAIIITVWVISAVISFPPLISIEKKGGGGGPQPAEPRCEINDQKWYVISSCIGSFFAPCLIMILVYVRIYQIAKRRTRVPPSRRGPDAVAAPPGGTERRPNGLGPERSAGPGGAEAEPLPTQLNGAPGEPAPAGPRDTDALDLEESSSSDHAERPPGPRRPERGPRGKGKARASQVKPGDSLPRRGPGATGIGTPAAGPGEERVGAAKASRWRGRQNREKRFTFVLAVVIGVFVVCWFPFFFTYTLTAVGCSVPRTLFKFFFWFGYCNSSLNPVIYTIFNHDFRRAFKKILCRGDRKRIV
The series can be described thus: Displacement of [3H]LSD from human cloned alpha2A adrenergic receptor expressed in human HeLa cells. It counts as cell-based.

The next series concerns the target D(2) dopamine receptor (Homo sapiens, UniProt P14416). The experiment in a line: Displacement of [3H]LSD from human cloned dopamine D2 receptor expressed in human HeLa cells. It counts as cell-based.
The target in series [10] is T3, 5-hydroxytryptamine receptor 2B. The experiment in a line: Agonist activity at human recombinant 5HT2B receptor expressed in CHOK1 cells at 0.0001 to 10 uM by FLIPR assay. It counts as functional, cell-based. To be noted: CHO-K1.
A short description of series [11]: Oral bioavailability in rat at 10 mg/kg. It counts as ADME, organism-based. To be noted: in vivo.
A short description of series [12]: Oral bioavailability in dog at 10 mg/kg. Format: ADME, organism-based, Canis lupus familiaris. The note with it: in vivo.
Series [13] is described as follows: Ratio of drug level in brain to plasma in rat at 10 mg/kg, po. More on the design: dose 10 mg/kg, route oral. Format: ADME, organism-based. To be noted: read-out: BPR.
A short description of series [14]: Ratio of drug level in brain to plasma in dog at 10 mg/kg, po. The note with it: read-out: BPR. More on the design: dose 10 mg/kg, route oral. Format: ADME, organism-based, Canis lupus familiaris.
Series [15] is described as follows: Solubility of the compound in water. It counts as physicochemical.
Series [16] is described as follows: Protein binding in rat brain at 10 mg/kg, po. Format: ADME, organism-based. The note with it: read-out: PPB (converted). The arrangement: dose 10 mg/kg, route oral.
Series [17] is described as follows: Plasma protein binding in rat at 10 mg/kg, po. Format: ADME, organism-based. The note with it: read-out: PPB (converted). More on the design: dose 10 mg/kg, route oral.
Series [18] concerns Rattus norvegicus. The series can be described thus: Inhibition of scopolamine-induced memory deficit in po dosed rat by novel object recognition test. To be noted: read-out: MED. It counts as functional.
For series [19], the system named is Rattus norvegicus. The series can be described thus: Enhancement of memory in po dosed rat measured after 48 hrs delay by novel object recognition test. Format: functional, organism-based.
For series [20], the system named is Rattus norvegicus. The series can be described thus: Enhancement of memory in po dosed rat assessed as minimum effective dose measured after 48 hrs delay by novel object recognition test. It counts as functional. To be noted: read-out: MED.
The subject of series [21] is Rattus norvegicus. The experiment in a line: Induction of acetylcholine release in hippocampus of rat at 10 mg/kg, po. Format: functional, organism-based. The arrangement: dose 10 mg/kg.
Series [22] relates to Rattus norvegicus. The experiment in a line: Induction of glutamate release in hippocampus of rat at 10 mg/kg, po. It counts as functional, organism-based. The arrangement: dose 10 mg/kg.
Series [23] has as its target T1, 5-hydroxytryptamine receptor 6. The experiment in a line: Displacement of [3H]LSD from human cloned 5HT6 receptor expressed in human HeLa cells. It counts as cell-based. The gist of the method:
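Radioligand displacement of [3H]LSD from cloned human 5-HT6 receptor stably expressed in HeLa cells. All test substances were used as HCl salts. Ki was determined in triplicate.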

Experimental findings from ChEMBL document CHEMBL1275334, “5-Piperazinyl-3-sulfonylindazoles as potent and selective 5-hydroxytryptamine-6 antagonists” (J Med Chem, 2010) are described below.

Calls of active or inactive are those of the source. No cut-off for these calls is given here.

Sequence of D(2) dopamine receptor (P14416 whole entry): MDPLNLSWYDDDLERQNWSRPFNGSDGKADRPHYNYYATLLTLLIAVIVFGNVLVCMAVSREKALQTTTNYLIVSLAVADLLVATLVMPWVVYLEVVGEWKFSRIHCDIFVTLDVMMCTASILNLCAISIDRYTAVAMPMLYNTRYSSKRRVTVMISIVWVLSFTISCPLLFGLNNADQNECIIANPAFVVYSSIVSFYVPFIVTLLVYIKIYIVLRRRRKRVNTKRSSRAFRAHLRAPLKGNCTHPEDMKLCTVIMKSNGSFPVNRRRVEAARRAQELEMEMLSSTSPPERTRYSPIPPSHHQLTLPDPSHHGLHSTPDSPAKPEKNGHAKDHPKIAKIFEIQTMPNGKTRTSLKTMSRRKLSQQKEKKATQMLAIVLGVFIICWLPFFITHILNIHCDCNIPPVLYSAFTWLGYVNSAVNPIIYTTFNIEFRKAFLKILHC
T1 sequence (P50406 whole entry): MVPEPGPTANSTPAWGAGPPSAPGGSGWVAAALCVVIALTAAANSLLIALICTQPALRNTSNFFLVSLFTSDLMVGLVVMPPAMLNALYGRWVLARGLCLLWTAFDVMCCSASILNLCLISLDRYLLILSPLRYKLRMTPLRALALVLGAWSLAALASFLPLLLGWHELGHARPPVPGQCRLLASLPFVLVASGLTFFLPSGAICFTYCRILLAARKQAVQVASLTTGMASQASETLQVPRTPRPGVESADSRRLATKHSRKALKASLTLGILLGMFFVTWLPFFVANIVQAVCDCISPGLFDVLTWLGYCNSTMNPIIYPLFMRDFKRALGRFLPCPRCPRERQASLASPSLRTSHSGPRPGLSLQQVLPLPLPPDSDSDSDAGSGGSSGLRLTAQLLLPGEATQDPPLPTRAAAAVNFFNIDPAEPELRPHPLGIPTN
Sequence of 5-hydroxytryptamine receptor 1B (P28222 whole entry): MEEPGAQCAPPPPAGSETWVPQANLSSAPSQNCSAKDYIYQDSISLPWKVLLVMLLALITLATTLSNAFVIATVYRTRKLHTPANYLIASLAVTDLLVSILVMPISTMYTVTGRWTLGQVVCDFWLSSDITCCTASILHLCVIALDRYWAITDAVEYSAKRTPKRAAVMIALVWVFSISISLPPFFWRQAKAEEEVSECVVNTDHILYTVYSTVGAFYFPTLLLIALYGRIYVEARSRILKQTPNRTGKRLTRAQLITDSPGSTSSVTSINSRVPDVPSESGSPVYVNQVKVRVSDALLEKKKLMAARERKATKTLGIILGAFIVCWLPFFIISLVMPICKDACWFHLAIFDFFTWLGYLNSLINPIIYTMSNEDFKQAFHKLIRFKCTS
T3 sequence (P41595 whole entry): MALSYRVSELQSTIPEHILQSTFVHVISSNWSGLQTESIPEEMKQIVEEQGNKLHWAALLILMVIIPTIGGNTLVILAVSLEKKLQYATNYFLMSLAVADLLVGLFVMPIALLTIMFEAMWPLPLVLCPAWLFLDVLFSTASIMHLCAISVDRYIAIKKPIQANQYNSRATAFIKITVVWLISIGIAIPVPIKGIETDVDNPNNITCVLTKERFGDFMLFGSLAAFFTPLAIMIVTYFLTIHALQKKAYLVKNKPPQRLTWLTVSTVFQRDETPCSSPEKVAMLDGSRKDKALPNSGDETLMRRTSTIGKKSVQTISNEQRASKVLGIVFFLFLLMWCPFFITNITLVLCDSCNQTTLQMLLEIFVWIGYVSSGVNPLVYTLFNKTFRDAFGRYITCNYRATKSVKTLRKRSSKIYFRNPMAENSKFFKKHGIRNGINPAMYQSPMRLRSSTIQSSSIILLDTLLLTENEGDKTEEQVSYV
Sequence of 5-hydroxytryptamine receptor 7 (P34969 whole entry): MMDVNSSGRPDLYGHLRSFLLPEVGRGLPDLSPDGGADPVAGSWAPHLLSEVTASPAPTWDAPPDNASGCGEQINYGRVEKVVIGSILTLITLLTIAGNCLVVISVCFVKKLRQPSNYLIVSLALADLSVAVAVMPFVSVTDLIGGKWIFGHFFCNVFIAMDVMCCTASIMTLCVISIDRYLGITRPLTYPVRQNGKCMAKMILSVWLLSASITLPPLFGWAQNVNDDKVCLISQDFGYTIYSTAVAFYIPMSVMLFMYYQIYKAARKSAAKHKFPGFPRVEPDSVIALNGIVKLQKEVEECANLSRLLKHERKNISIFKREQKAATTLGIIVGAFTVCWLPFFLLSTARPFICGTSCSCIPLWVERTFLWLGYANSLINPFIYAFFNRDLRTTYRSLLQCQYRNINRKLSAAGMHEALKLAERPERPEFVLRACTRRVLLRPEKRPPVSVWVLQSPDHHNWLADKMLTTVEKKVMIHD
Sequence of 5-hydroxytryptamine receptor 1D (P28221 whole entry): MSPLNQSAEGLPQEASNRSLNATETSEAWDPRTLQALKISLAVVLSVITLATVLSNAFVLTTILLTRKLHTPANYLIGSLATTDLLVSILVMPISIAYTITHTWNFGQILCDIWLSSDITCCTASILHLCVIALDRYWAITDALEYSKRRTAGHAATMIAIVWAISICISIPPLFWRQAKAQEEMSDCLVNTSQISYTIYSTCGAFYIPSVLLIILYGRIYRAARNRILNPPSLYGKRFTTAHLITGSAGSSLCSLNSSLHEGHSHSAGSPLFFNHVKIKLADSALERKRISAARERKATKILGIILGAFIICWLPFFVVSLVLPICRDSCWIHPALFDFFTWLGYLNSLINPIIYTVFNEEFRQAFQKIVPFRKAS

In series [1], `O=S(=O)(c1cccc2ccccc12)c1n[nH]c2ccc(N3CCNCC3)cc12` came in with an IC50 of 13 nM. In series [2], this molecule displayed an Imax of 100%. Further, the inhibition constant Ki in series [3] is 573 nM; in series [4], over 5000 nM; in series [5], over 5000 nM; in [6] it was 236 nM; in series [7], over 5000 nM; in [8], 1560 nM. The Ki (in [9]; on D(2) dopamine receptor) was over 5000 nM throughout. Moreover, the result in [10] was inactive. In addition, the bioavailability in series [11] and in [12] was over 20% each time. Also, the Kp in [13] and in [14] was under 0.2 each time. Also, the solubility in [15] was over 100 µg/mL. The fraction unbound in [16] and in [17] was 0.2 in each case. Moreover, the minimal effective dose with Rattus norvegicus [18] was 0.03 mg/kg; with Rattus norvegicus [20] it was 3 mg/kg. In the series with Rattus norvegicus [19], the Activity entry is “Dose-dependent effect”. Besides, the result with Rattus norvegicus [21] and with Rattus norvegicus [22] was Active.

`CN1CCN(c2ccc3[nH]nc(S(=O)(=O)c4cccc5ccccc45)c3c2)CC1`: the Ki in series [23] is 1.6 nM; in [3] it was over 5000 nM; in [4], over 5000 nM; in series [5], over 5000 nM; in series [6] it was 601 nM; in series [7], over 5000 nM. The figures for the Ki (in series [8]; in series [9]; on D(2) dopamine receptor) were 579 nM, over 5000 nM and 334 nM, respectively. The molecule further returned an IC50 in series [1] of 8 nM. The Imax in series [2] came out at 100%. For the same molecule, the outcome in [10] was inactive. Also, in series [11], the bioavailability worked out at 5%.

Turning to `O=S(=O)(c1cccc2ccccc12)c1nn(Cc2ccccc2)c2ccc(N3CCNCC3)cc12`, the Imax in [2] turned out to be 100%. The Ki was over 5000 nM in [3]; over 5000 nM in series [4]; over 5000 nM in [5]; 141 nM in [6]; 1070 nM in series [7]; over 5000 nM in [8]. Further, the Ki in series [9] was over 5000 nM; at D(2) dopamine receptor, 605 nM. In addition, the outcome in series [10] was inactive. Also, in [11], the bioavailability was over 50%. For the same molecule, the Kp in series [13] was over 0.5.

A word on the IC50: it is the concentration needed to halve the response being measured. One may read the Ki as a measure of affinity in units of concentration, obtained from inhibition or displacement. High values mean weaker binding, low ones tighter binding. The bioavailability is dose-corrected exposure relative to a reference, in per cent. A higher bioavailability goes with much systemic uptake. For orientation: solubility means the concentration that dissolves in the medium under given conditions.
